Assay results from ChEMBL document CHEMBL3286128 (J Med Chem, 2014).
Active and inactive are the calls of the source. The calls are words filed in the database; no cut-off is given here.

Tests used:
[1] = target: T1, Human immunodeficiency virus type 1 integrase (Human immunodeficiency virus 1, UniProt Q7ZJM1)
[2] = target: T1, Human immunodeficiency virus type 1 integrase; experiment: Inhibition of strand transfer activity of HIV-1 integrase using [gamma-32P]-labeled DNA as substrate
Outline: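 Gel-based assay with radiolabelled oligonucleotide substrate and Mg2+ cofactor, measuring strand transfer by recombinant HIV-1 integrase. IC50 determined.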

[3] = tested on: Human immunodeficiency virus 1; experiment: Antiviral activity against HIV-1 harboring wild type integrase infected in human HOS cells pretreated with compound for 3 hrs by single-round HIV-1 infectivity assay; assay type: functional, organism-based; details: Human immunodeficiency virus 1, HOS
[4] = tested on: Human immunodeficiency virus 1; experiment: Ratio of EC50 for raltegravir-resistant HIV-1 harboring integrase Y143R mutant infected in human HOS cells to EC50 for HIV-1 harboring integrase wild type integrase infected in human HOS cells; assay type: functional
HOS = experiment: Cytotoxicity against human HOS cells assessed as ATP level by luciferase reporter assay; assay type: cell-based
Outline: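 HOS cells were exposed to compound and viability was read as ATP level by luciferase reporter. […] SI is CC50 divided by WT-vector EC50.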

[5] = Selectivity index, ratio of CC50 for human HOS cells to EC50 for HIV-1 harboring wild type integrase infected in human HOS cells; assay type: toxicity, cell-based; details: read-out: Ratio CC50/EC50
Outline: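 HOS cells were exposed to compound and viability was read as ATP level by luciferase reporter. SI is CC50 divided by WT-vector EC50.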

[6] = Retention time of the compound by HPLC analysis; assay type: physicochemical
Outline: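 Preparative HPLC run as a linear gradient of solvent B over 30 min, starting at 30% B and ending at 70% or 80% B depending on the compound. Retention time was taken at elution.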

[7] = tested on: Human immunodeficiency virus 1; experiment: Antiviral activity against raltegravir-resistant HIV-1 harboring integrase Y143R mutant infected in human HOS cells pretreated with compound for 3 hrs by single-round HIV-1 infectivity assay; assay type: functional, organism-based; details: Human immunodeficiency virus 1, HOS
[8] = tested on: Human immunodeficiency virus 1; experiment: Antiviral activity against raltegravir-resistant HIV-1 harboring integrase N155H mutant infected in human HOS cells pretreated with compound for 3 hrs by single-round HIV-1 infectivity assay; assay type: functional, organism-based; details: Human immunodeficiency virus 1, HOS
[9] = tested on: Human immunodeficiency virus 1; experiment: Antiviral activity against raltegravir-resistant HIV-1 harboring integrase G140S/Q148H double mutant infected in human HOS cells pretreated with compound for 3 hrs by single-round HIV-1 infectivity assay; assay type: functional, organism-based; details: Human immunodeficiency virus 1, HOS
[10] = tested on: Human immunodeficiency virus 1; experiment: Ratio of EC50 for raltegravir-resistant HIV-1 harboring integrase N155H mutant infected in human HOS cells to EC50 for HIV-1 harboring integrase wild type integrase infected in human HOS cells; assay type: functional
[11] = tested on: Human immunodeficiency virus 1; experiment: Ratio of EC50 for raltegravir-resistant HIV-1 harboring integrase G140S/Q148H double mutant infected in human HOS cells to EC50 for HIV-1 harboring integrase wild type integrase infected in human HOS cells; assay type: functional
[12] = tested on: Human immunodeficiency virus 1; experiment: Antiviral activity against INSTI-resistant HIV-1 harboring integrase R263K mutant infected in human HOS cells pretreated with compound for 3 hrs by single-round HIV-1 infectivity assay; assay type: functional, organism-based; details: Human immunodeficiency virus 1, HOS
Outline: (§1)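 VSV-g-pseudotyped single-round HIV-1 luciferase vector (WT or mutant IN) made in 293T cells by calcium phosphate transfection, supernatant harvested at 48 h. HOS cells were seeded the day before, then pretreated with compound, 11 serial dilutions from 10 μM to 0.0005 μM, at 37 °C for 3 h. Virus was added and cells kept 48 h at 37 °C. Luciferase was read and normalised to infectivity without compound.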

[13] = tested on: Human immunodeficiency virus 1; experiment: Antiviral activity against INSTI-resistant HIV-1 harboring integrase G118R mutant infected in human HOS cells pretreated with compound for 3 hrs by single-round HIV-1 infectivity assay; assay type: functional, organism-based; details: Human immunodeficiency virus 1, HOS
Outline: as §1

[14] = tested on: Human immunodeficiency virus 1; experiment: Ratio of EC50 for INSTI-resistant HIV-1 harboring integrase R263K mutant infected in human HOS cells to EC50 for HIV-1 harboring integrase wild type integrase infected in human HOS cells; assay type: functional
[15] = tested on: Human immunodeficiency virus 1; experiment: Ratio of EC50 for INSTI-resistant HIV-1 harboring integrase G118R mutant infected in human HOS cells to EC50 for HIV-1 harboring integrase wild type integrase infected in human HOS cells; assay type: functional
[16] = tested on: Human immunodeficiency virus 1; experiment: Antiviral activity against HIV-1 harboring wild type integrase infected in human HOS cells pretreated with compound for 3 hrs by single-round HIV-1 infectivity assay in presence of 5% fetal bovine serum; assay type: functional, organism-based; details: Human immunodeficiency virus 1, HOS
Outline: as §1

[17] = tested on: Human immunodeficiency virus 1; experiment: Antiviral activity against HIV-1 harboring wild type integrase infected in human HOS cells pretreated with compound for 3 hrs by single-round HIV-1 infectivity assay in presence of 10% fetal bovine serum; assay type: functional, organism-based; details: Human immunodeficiency virus 1, HOS
Outline: as §1

[18] = tested on: Human immunodeficiency virus 1; experiment: Antiviral activity against HIV-1 harboring wild type integrase infected in human HOS cells pretreated with compound for 3 hrs by single-round HIV-1 infectivity assay in presence of 15% fetal bovine serum; assay type: functional, organism-based; details: Human immunodeficiency virus 1, HOS
Outline: as §1

[19] = target: Human immunodeficiency virus type 1 reverse transcriptase (Human immunodeficiency virus 1) (UniProt Q72547); experiment: Inhibition of HIV-1 DNA-dependent DNA polymerase activity of reverse transcriptase after 60 mins by agarose gel electrophoresis
[20] = target: Human immunodeficiency virus type 1 reverse transcriptase (Human immunodeficiency virus 1) (UniProt Q72547); experiment: Inhibition of HIV-1 reverse transcriptase RNase H activity-mediated -8 cleavage assessed as retention of -17 cleavage at 10 uM by agarose gel electrophoresis

T1 sequence (Q7ZJM1 whole entry): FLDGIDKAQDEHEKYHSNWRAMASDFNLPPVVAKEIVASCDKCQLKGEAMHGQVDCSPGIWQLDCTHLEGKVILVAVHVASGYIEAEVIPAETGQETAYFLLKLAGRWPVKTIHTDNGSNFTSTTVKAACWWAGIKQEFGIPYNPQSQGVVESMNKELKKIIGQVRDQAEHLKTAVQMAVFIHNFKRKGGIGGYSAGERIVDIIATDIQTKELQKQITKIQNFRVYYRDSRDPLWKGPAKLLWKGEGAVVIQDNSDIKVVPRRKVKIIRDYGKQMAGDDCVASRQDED

| Structure (SMILES) | IC50 [1] | IC50 [2] | EC50 [3] | Ratio EC50 [4] | CC50 (HOS) | selectivity ratio [5] | Retention_time [6] | EC50 [7] | EC50 [8] | EC50 [9] | further results |
| --- | --- | --- | --- | --- | --- | --- | --- | --- | --- | --- | --- |
| Nc1ccc(-c2ccc(Nc3c(C(=O)NCc4ccc(F)cc4F)c(=O)n(O)c4ncccc34)cc2)cc1 | 80000 nM | 130 nM | 6.3 nM | 16 | > 250000 nM | > 39700 | 15.6 min | – | – | – | – |
| CN(C)c1c(C(=O)NCc2ccc(F)cc2F)c(=O)n(O)c2ncccc12 | 21000 nM | 87 nM | 268 nM | 1 | 13000 nM | 49 | 21.6 min | 273 nM | 2300 nM | 6800 nM | Ratio EC50 [10]: 9; Ratio EC50 [11]: 25 |
| CCCCCNc1c(C(=O)NCc2ccc(F)cc2F)c(=O)n(O)c2ncccc12 | 8200 nM | 24 nM | 7.4 nM | – | 94000 nM | – | 23.7 min | – | – | – | – |
| N#Cc1ccc(-c2ccc(Nc3c(C(=O)NCc4ccc(F)cc4F)c(=O)n(O)c4ncccc34)cc2)cc1 | 70000 nM | 130 nM | 123 nM | 3 | > 250000 nM | > 2030 | 22.3 min | – | – | – | – |
| O=C(NCc1ccc(F)cc1F)c1c(Nc2ccccc2)c2cccnc2n(O)c1=O | 6900 nM | 18 nM | 14 nM | – | > 250000 nM | – | 20.2 min | – | – | – | – |
| C[C@@H]1CCO[C@H]2Cn3cc(C(=O)NCc4ccc(F)cc4F)c(=O)c(O)c3C(=O)N12 [DOLUTEGRAVIR] | – | – | 1.6 nM | – | – | – | – | 4.3 nM | 3.6 nM | 5.8 nM | EC50 [12]: 11 nM; EC50 [13]: 13 nM |
| O=C(NCc1ccc(F)cc1F)c1c(N2CCOCC2)c2cccnc2n(O)c1=O | 77000 nM | 79 nM | 1200 nM | 1.5 | 8400 nM | 7 | 20.5 min | 1800 nM | 3730 nM | 6920 nM | Ratio EC50 [10]: 3; Ratio EC50 [11]: 6 |
| CCOC(=O)[C@@H]1CCCN1c1c(C(=O)NCc2ccc(F)cc2F)c(=O)n(O)c2ncccc12 | 86000 nM | 310 nM | 590 nM | 3 | 18000 nM | 31 | 12.5 min | 1660 nM | – | – | – |
| COC(=O)[C@H](Nc1c(C(=O)NCc2ccc(F)cc2F)c(=O)n(O)c2ncccc12)c1ccccc1 | – | – | 7.4 nM | – | – | – | 26.3 min | – | 22 nM | – | – |
| CNc1c(C(=O)NCc2ccc(F)cc2F)c(=O)n(O)c2ncccc12 | 3700 nM | 27 nM | 3.1 nM | – | > 250000 nM | – | 26.4 min | – | – | – | – |
| COC(=O)[C@@H](C)Nc1c(C(=O)NCc2ccc(F)cc2F)c(=O)n(O)c2ncccc12 | – | – | 11.3 nM | – | > 250000 nM | – | 26.4 min | 8.1 nM | – | 89 nM | – |
| COC(=O)[C@H](CO)Nc1c(C(=O)NCc2ccc(F)cc2F)c(=O)n(O)c2ncccc12 | 5800 nM | 8.4 nM | 9.7 nM | – | > 250000 nM | – | 15.9 min | – | – | – | – |
| O=C(NCc1ccc(F)cc1F)c1c(NCCc2ccccc2)c2cccnc2n(O)c1=O | 8000 nM | 50 nM | 14 nM | – | > 250000 nM | – | 22 min | – | – | – | – |
| O=C(NCc1ccc(F)cc1F)c1c(NCCO)c2cccnc2n(O)c1=O | 550 nM | 10 nM | 5.2 nM | 0.88 | 24000 nM | 4620 | 21.6 min | 4.6 nM | 25 nM | 43 nM | Ratio EC50 [10]: 5; Ratio EC50 [11]: 8; EC50 [12]: 26 nM; EC50 [13]: 27 nM; Ratio EC50 [14]: 5; Ratio EC50 [15]: 5 |
| CC(=O)OCCNc1c(C(=O)NCc2ccc(F)cc2F)c(=O)n(O)c2ncccc12 | 5300 nM | 27 nM | 4.5 nM | 1 | > 250000 nM | > 55600 | 23.6 min | 4.8 nM | 3.1 nM | 35 nM | Ratio EC50 [10]: 0.69; Ratio EC50 [11]: 8; EC50 [12]: 16 nM; EC50 [13]: 44 nM; Ratio EC50 [14]: 4; Ratio EC50 [15]: 10; EC50 [16]: 4.5 nM; EC50 [17]: 4.5 nM; EC50 [18]: 4.5 nM; inhibition [19]: Active; inhibition [20]: Active |
| Nc1c(C(=O)NCc2ccc(F)cc2F)c(=O)n(O)c2ncccc12 | – | – | 1.1 nM | – | > 250000 nM | – | 19.5 min | – | – | – | EC50 [12]: 6.4 nM; EC50 [13]: 16 nM; EC50 [16]: 1.1 nM; EC50 [17]: 1.1 nM; EC50 [18]: 1.1 nM; inhibition [19]: Active; inhibition [20]: Active |
| O=C(NCc1ccc(F)cc1F)c1c(NC2CCCCCC2)c2cccnc2n(O)c1=O | 13000 nM | 460 nM | 12 nM | 0.55 | 68000 nM | 5670 | 25.8 min | 6.6 nM | 14 nM | 35 nM | Ratio EC50 [10]: 1; Ratio EC50 [11]: 3 |
| COC(=O)[C@H](C)Nc1c(C(=O)NCc2ccc(F)cc2F)c(=O)n(O)c2ncccc12 | – | – | 4.2 nM | – | – | – | 26.4 min | – | – | – | – |
| COC(=O)[C@@H](Nc1c(C(=O)NCc2ccc(F)cc2F)c(=O)n(O)c2ncccc12)c1ccccc1 | – | – | – | – | > 250000 nM | – | 22.6 min | – | – | – | – |
| O=C(NCc1ccc(F)cc1F)c1c(NCCCCc2ccccc2)c2cccnc2n(O)c1=O | 12000 nM | 280 nM | 50 nM | 0.8 | 102000 nM | 2040 | 26.7 min | 40 nM | 116 nM | 243 nM | Ratio EC50 [10]: 2; Ratio EC50 [11]: 5 |
| O=C(NCc1ccc(F)cc1F)c1c(Nc2ccc(-c3ccccc3)cc2)c2cccnc2n(O)c1=O | 52000 nM | 340 nM | 372 nM | 1 | > 250000 nM | > 672 | 22.8 min | – | – | – | – |
| COC(=O)[C@@H](CO)Nc1c(C(=O)NCc2ccc(F)cc2F)c(=O)n(O)c2ncccc12 | 4400 nM | 13 nM | 14.2 nM | – | – | – | 20.5 min | – | – | – | – |
| O=C(NCc1ccc(F)cc1F)c1c(Nc2ccc3c(c2)Cc2ccccc2-3)c2cccnc2n(O)c1=O | 46000 nM | 840 nM | 171 nM | 3 | > 250000 nM | > 1460 | 21.3 min | – | – | – | – |
| NCCNc1c(C(=O)NCc2ccc(F)cc2F)c(=O)n(O)c2ncccc12 | 4500 nM | 39 nM | 35 nM | – | 9600 nM | – | 25.9 min | – | – | – | – |
| CC(C)Nc1c(C(=O)NCc2ccc(F)cc2F)c(=O)n(O)c2ncccc12 | 1800 nM | 16 nM | 7.2 nM | – | > 250000 nM | – | 17 min | – | – | – | – |
